The values below come from ChEMBL document CHEMBL3600351, “Exploiting translational stalling peptides in an effort to extend azithromycin interaction within the prokaryotic ribosome nascent peptide exit tunnel” (Bioorg Med Chem, 2015).

≈ marks a conversion by molar mass, not a printed value. Calls of active or inactive are those of the source. The rule behind the calls is not given here.

Test [1] deals with Escherichia coli. As to the kind of experiment: Antibacterial activity against Escherichia coli ATCC 27856 assessed as inhibition of bacterial growth after 18 hrs by liquid microdilution method. In kind it is functional. Summed up: (§1)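 Liquid microdilution. Overnight 37 °C cultures, E. coli ATCC 27856 in LB and S. aureus ATCC 29213 in TSB, diluted 1:1000 in the same medium and exposed to compound. Growth was taken from OD600 before and after 18 h at 37 °C. MIC50 is the read-out. Triplicate, normalized to an internal vehicle control.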
On the technique in general: Dilution methods test growth across graded concentrations, often in twofold steps.

For test [2], the system named is Staphylococcus aureus. The test is described as follows: Antibacterial activity against Staphylococcus aureus ATCC 29213 assessed as inhibition of bacterial growth after 18 hrs in presence of 50% bovine serum by liquid microdilution method. The settings on record: ATCC 29213, 18 h. The test is classed as functional. In a few lines: (§2)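 S. aureus ATCC 29213 overnight culture (37 °C) diluted 1:1000 in 50% bovine serum/broth and run by liquid microdilution. Growth was taken from OD600 change over 18 h at 37 °C to give MIC50, in triplicate against a vehicle control. The enhancement ratio is MIC50 without serum divided by MIC50 with serum.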

For test [3], the system named is Staphylococcus aureus. The test is described as follows: Antibacterial activity against Erm+ methicillin-resistant Staphylococcus aureus ATCC 33591 assessed as inhibition of bacterial growth after 18 hrs by liquid microdilution method. The test is classed as functional. Summed up: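 MRSA grown overnight at 37 °C in Nutrient broth, diluted 1:1000 in the same medium, then plated with the compounds. Growth was judged by comparing OD600 before and after 18 h at 37 °C. MIC50 was taken by liquid microdilution. Vancomycin was the positive control. Each compound was run in triplicate and standardized against an internal vehicle control.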

Test [4] deals with Staphylococcus aureus. As to the kind of experiment: Ratio of MIC50 for Staphylococcus aureus ATCC 29213 in absence of 50% bovine serum to MIC50 for Staphylococcus aureus ATCC29213 in presence of 50% bovine serum. In kind it is functional. In a few lines: as §2
The nature of test [5]: Inhibition of ribosome nascent peptide exit tunnel in Escherichia coli S30 extract assessed as inhibition of prokaryotic translation in presence of amino acids incubated for 20 mins by luciferase reporter gene assay. In a few lines: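 E. coli S30 cell-free extract with all amino acids, preincubated with compound for 20 min at room temperature. Luciferase control template added, translation run 60 min at 37 °C, then stopped by 5 min on ice. Luminescence was read after luciferin addition. IC50 from nonlinear fit, triplicate, normalized to vehicle control.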
On the technique in general: A reporter such as luciferase makes a cellular process visible.

Test [6] deals with Staphylococcus aureus. As to the kind of experiment: Antibacterial activity against Staphylococcus aureus ATCC 29213 assessed as inhibition of bacterial growth after 18 hrs by liquid microdilution method. In kind it is functional. The settings on record: ATCC 29213, 18 h. Summed up: as §1
Test [7] is described as follows: Binding affinity to ribosome nascent peptide exit tunnel in rabbit reticulocyte extract assessed as inhibition of eukaryotic translation in presence of amino acids incubated for 20 mins by luciferase reporter gene assay. Details: species or system Oryctolagus cuniculus. Summed up:
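Nuclease-treated rabbit reticulocyte lysate with all amino acids, preincubated with compound for 20 min at room temperature. Luciferase control template added, translation run 90 min at 30 °C, then stopped by 5 min on ice. Luminescence was read after luciferin addition. IC50 from nonlinear fit, triplicate, normalized to vehicle control.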

Test [8] concerns Escherichia coli. As to the kind of experiment: Inhibition of ribosome nascent peptide exit tunnel in Escherichia coli S30 extract assessed as inhibition of prokaryotic translation in presence of amino acids incubated for 20 mins by luciferase reporter gene assay relative to azithromycin.

In general, MIC50 refers to an inhibitory concentration at the 50% level, which refers to growth in some studies and to a panel of isolates in others. A word on the IC50: it is the midpoint of a concentration-inhibition curve. In the case of `CC[C@H]1OC(=O)[C@H](C)[C@@H](O[C@H]2C[C@@](C)(OC)[C@@H](O)[C@H](C)O2)[C@H](C)[C@@H](O[C@@H]2O[C@H](C)C[C@H](N(C)C)[C@H]2O)[C@](C)(O)C[C@@H](C)CN(CCCCc2cn(CCn3ccc4cc(Cl)ccc43)nn2)[C@H](C)[C@@H](O)[C@]1(C)O`, the MIC50 in the test on Escherichia coli [1] (ATCC 27856, 18 h) was determined as 64 µg/mL (≈ 61.8 µM); with Staphylococcus aureus [2], 0.16 µg/mL; with Staphylococcus aureus [6], 0.78 µg/mL (≈ 0.753 µM). Further, the MIC50 entry in the test on Staphylococcus aureus [3] is “inactive”. Further, the Ratio in the test with Staphylococcus aureus [4] is reported as 5. Also, the 50% inhibitory concentration (IC50) in test [5] was 490 nM; in test [7], over 250000 nM.

With `CC[C@H]1OC(=O)[C@H](C)[C@@H](O[C@H]2C[C@@](C)(OC)[C@@H](O)[C@H](C)O2)[C@H](C)[C@@H](O[C@@H]2O[C@H](C)C[C@H](N(C)C)[C@H]2O)[C@](C)(O)C[C@@H](C)CN(Cc2ccc(-c3cn(CCc4cn(C)c5ccccc45)nn3)cc2)[C@H](C)[C@@H](O)[C@]1(C)O`, the MIC50 was determined as 128 µg/mL (≈ 122 µM) with Escherichia coli [1] (ATCC 27856, 18 h); 1.56 µg/mL in the test on Staphylococcus aureus [2]; 6.25 µg/mL (≈ 5.96 µM) with Staphylococcus aureus [6]. In addition, the MIC50 result in the test with Staphylococcus aureus [3] is “inactive”. Besides, in the test with Staphylococcus aureus [4], the Ratio is listed as 4. The results for the IC50 in test [5] and in test [7] were 641 nM and over 250000 nM, respectively.

As to `CC[C@H]1OC(=O)[C@H](C)[C@@H](O[C@H]2C[C@@](C)(OC)[C@@H](O)[C@H](C)O2)[C@H](C)[C@@H](O[C@@H]2O[C@H](C)C[C@H](N(C)C)[C@H]2O)[C@](C)(O)C[C@@H](C)CN(Cc2ccc(-c3cn(CCn4ccc5ccccc54)nn3)cc2)[C@H](C)[C@@H](O)[C@]1(C)O`, the MIC50 in the test with Escherichia coli [1] (ATCC 27856, 18 h) stood at 64 µg/mL (≈ 61.8 µM); in the test on Staphylococcus aureus [2], 0.63 µg/mL; in the test with Staphylococcus aureus [6], 1.56 µg/mL (≈ 1.51 µM). Besides, in the test with Staphylococcus aureus [3], the MIC50 result was “inactive”. The Ratio with Staphylococcus aureus [4] stood at 2.5. The half-inhibitory concentration (IC50) is 197 nM in test [5] and over 250000 nM in test [7].

`CC[C@H]1OC(=O)[C@H](C)[C@@H](O[C@H]2C[C@@](C)(OC)[C@@H](O)[C@H](C)O2)[C@H](C)[C@@H](O[C@@H]2O[C@H](C)C[C@H](N(C)C)[C@H]2O)[C@](C)(O)C[C@@H](C)CN(Cc2ccc(-c3cn(CCc4c[nH]c5ccccc45)nn3)cc2)[C@H](C)[C@@H](O)[C@]1(C)O`: the MIC50 result in the test with Escherichia coli [1] and with Staphylococcus aureus [3] was “inactive” in each case. In addition, the results for the MIC50 in the test on Staphylococcus aureus [2] and with Staphylococcus aureus [6] were 1.56 µg/mL and 3.13 µg/mL (≈ 3.02 µM), respectively. Also, the Ratio with Staphylococcus aureus [4] came to 2. Besides, the IC50 was 120 nM in test [5] and over 250000 nM in test [7].

Turning to `CC[C@H]1OC(=O)[C@H](C)[C@@H](O[C@H]2C[C@@](C)(OC)[C@@H](O)[C@H](C)O2)[C@H](C)[C@@H](O[C@@H]2O[C@H](C)C[C@H](N(C)C)[C@H]2O)[C@](C)(O)C[C@@H](C)CN(CCCCc2cn(CCn3ccc4ccccc43)nn2)[C@H](C)[C@@H](O)[C@]1(C)O`, the fold change (FC) in the test with Escherichia coli [8] was 2.3. Besides, the MIC50 turned out to be 64 µg/mL (≈ 63.9 µM) in the test with Escherichia coli [1] (ATCC 27856, 18 h); 0.16 µg/mL with Staphylococcus aureus [2]; 1.56 µg/mL (≈ 1.56 µM) in the test on Staphylococcus aureus [6]. The MIC50 entry in the test with Staphylococcus aureus [3] is “inactive”. In the test with Staphylococcus aureus [4], the Ratio came out at 10. For the same molecule, the 50% inhibitory concentration (IC50) in test [5] is 128 nM; in test [7] it was over 250000 nM.

Regarding `CC[C@H]1OC(=O)[C@H](C)[C@@H](O[C@H]2C[C@@](C)(OC)[C@@H](O)[C@H](C)O2)[C@H](C)[C@@H](O[C@@H]2O[C@H](C)C[C@H](N(C)C)[C@H]2O)[C@](C)(O)C[C@@H](C)CN(CCCCc2cn(CCN3CCc4ccccc43)nn2)[C@H](C)[C@@H](O)[C@]1(C)O`, the MIC50 is 4 µg/mL (≈ 3.99 µM) in the test with Escherichia coli [1] (ATCC 27856, 18 h); 0.16 µg/mL in the test with Staphylococcus aureus [2]; 1.56 µg/mL (≈ 1.55 µM) in the test with Staphylococcus aureus [6]. In addition, in the test with Staphylococcus aureus [3], the MIC50 entry was “inactive”. Moreover, the Ratio with Staphylococcus aureus [4] came out at 10. Moreover, the figures for the IC50 in test [5] and in test [7] were 147 nM and over 250000 nM, respectively.

Regarding `CC[C@H]1OC(=O)[C@H](C)[C@@H](O[C@H]2C[C@@](C)(OC)[C@@H](O)[C@H](C)O2)[C@H](C)[C@@H](O[C@@H]2O[C@H](C)C[C@H](N(C)C)[C@H]2O)[C@](C)(O)C[C@@H](C)CN(C)[C@H](C)[C@@H](O)[C@]1(C)O` [AZITHROMYCIN], the MIC50 in the test on Escherichia coli [1] (ATCC 27856, 18 h) stood at 4 µg/mL (≈ 5.34 µM); in the test on Staphylococcus aureus [2], 0.13 µg/mL; with Staphylococcus aureus [6] it was 0.78 µg/mL (≈ 1.04 µM). The MIC50 entry with Staphylococcus aureus [3] was “inactive”. For the same molecule, the Ratio in the test with Staphylococcus aureus [4] is reported as 6. Further, the IC50 in test [5] is 292 nM; in test [7] it was over 250000 nM.

Consider `CC[C@H]1OC(=O)[C@H](C)[C@@H](O[C@H]2C[C@@](C)(OC)[C@@H](O)[C@H](C)O2)[C@H](C)[C@@H](O[C@@H]2O[C@H](C)C[C@H](N(C)C)[C@H]2O)[C@](C)(O)C[C@@H](C)CN(Cc2ccc(-c3cn(CCn4ccc5cc(Cl)ccc54)nn3)cc2)[C@H](C)[C@@H](O)[C@]1(C)O`, for which the MIC50 result with Escherichia coli [1] and in the test with Staphylococcus aureus [3] was “inactive” in each case. For the same molecule, the figures for the MIC50 in the test on Staphylococcus aureus [2] and in the test with Staphylococcus aureus [6] were 1.56 µg/mL and 3.13 µg/mL (≈ 2.93 µM), respectively. Also, in the test with Staphylococcus aureus [4], the Ratio turned out to be 2. Besides, the half-inhibitory concentration (IC50) in test [5] is 1250 nM; in test [7] it was over 250000 nM.

For `CC[C@H]1OC(=O)[C@H](C)[C@@H](O[C@H]2C[C@@](C)(OC)[C@@H](O)[C@H](C)O2)[C@H](C)[C@@H](O[C@@H]2O[C@H](C)C[C@H](N(C)C)[C@H]2O)[C@](C)(O)C[C@@H](C)CN(CCCCc2cn(CCc3cn(C)c4ccccc34)nn2)[C@H](C)[C@@H](O)[C@]1(C)O`, the MIC50 in the test with Escherichia coli [1] (ATCC 27856, 18 h) stood at 128 µg/mL (≈ 126 µM); in the test with Staphylococcus aureus [2], 0.16 µg/mL; in the test on Staphylococcus aureus [6], 1.56 µg/mL (≈ 1.54 µM). In the test with Staphylococcus aureus [3], the MIC50 result was “inactive”. The Ratio with Staphylococcus aureus [4] amounted to 10. Moreover, the IC50 in test [5] was 227 nM; in test [7] it was over 250000 nM.

As to `CC[C@H]1OC(=O)[C@H](C)[C@@H](O[C@H]2C[C@@](C)(OC)[C@@H](O)[C@H](C)O2)[C@H](C)[C@@H](O[C@@H]2O[C@H](C)C[C@H](N(C)C)[C@H]2O)[C@](C)(O)C[C@@H](C)CN(Cc2ccc(-c3cn(CCc4c[nH]c5ccc(Cl)cc45)nn3)cc2)[C@H](C)[C@@H](O)[C@]1(C)O`, the MIC50 result with Escherichia coli [1] and with Staphylococcus aureus [3] was “inactive” in each case. The MIC50 in the test with Staphylococcus aureus [2] stood at 1.56 µg/mL; in the test on Staphylococcus aureus [6], 1.56 µg/mL (≈ 1.46 µM). Besides, the Ratio in the test on Staphylococcus aureus [4] worked out at 1. Further, the half-maximal inhibitory concentration (IC50) in test [5] was 586 nM; in test [7], over 250000 nM.
